Data set [1] concerns Pseudomonas aeruginosa. The data set can be described thus: Antibacterial activity against Pseudomonas aeruginosa at 0.5 mg/ml incubated for 18 hrs by well plate technique. The class given is functional. Particulars: for zone of inhibition at 500 µg/mL: read-out: DIZ. Put shortly: (§1)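 Bacteria kept on nutrient agar at 37 °C, grown statically in nutrient broth (start ~10-100 cfu/mL) at 37 °C for 18-24 h. Suspensions diluted in saline and spread on nutrient agar, then wells cut with a cork borer. Compound in DMSO at 1 or 0.5 mg/mL added to wells, 37 °C, 18 h. Inhibition zone diameter measured minus DMSO value; triplicate; streptomycin standard.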

Data set [2] relates to Candida albicans. The data set can be described thus: Antifungal activity against Candida albicans at 0.5 mg/ml incubated for 3 days. Particulars: for zone of inhibition at 500 µg/mL: 72 h, read-out: IZ. The format is functional. The gist of the method:
(§2)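 Well plate method on potato dextrose agar. Fungal stock suspended in distilled water with Tween 80 and swabbed over plates. Samples in DMSO at 1 and 0.5 mg/mL added to wells, incubated 25 °C for 3 days, then scored for inhibition zones; fluconazole standard.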

In data set [3] the test system is Escherichia coli. Kind of data set: Antibacterial activity against Escherichia coli at 0.5 mg/ml incubated for 18 hrs by well plate technique. The settings on record: for zone of inhibition at 500 µg/mL: read-out: DIZ. The format is functional. The gist of the method: as §1
The test system of data set [4] is Staphylococcus aureus. The data set can be described thus: Antibacterial activity against Staphylococcus aureus at 0.5 mg/ml incubated for 18 hrs by well plate technique. Particulars: for zone of inhibition at 500 µg/mL: read-out: DIZ. The format is functional. The gist of the method:
as §1

Data set [5] deals with Escherichia coli. Kind of data set: Antibacterial activity against Escherichia coli at 1 mg/ml incubated for 18 hrs by well plate technique. The format is functional. The settings on record: for zone of inhibition at 1000 µg/mL: read-out: DIZ. Put shortly:
as §1

Data set [6] relates to Chrysosporium keratinophilum. Kind of data set: Antifungal activity against Chrysosporium keratinophilum at 0.5 mg/ml incubated for 3 days. The settings on record: for zone of inhibition at 500 µg/mL: 72 h, read-out: IZ. The format is functional. Put shortly: as §2
Data set [7] relates to Salmonella typhi. The data set can be described thus: Antibacterial activity against Salmonella typhi at 0.5 mg/ml incubated for 18 hrs by well plate technique. The format is functional, Salmonella enterica subsp. enterica serovar Typhi. The settings on record: for zone of inhibition at 500 µg/mL: Salmonella enterica, read-out: DIZ; for diameter of the inhibition zone (DIZ): Salmonella enterica subsp. enterica serovar Typhi. The gist of the method: (§3)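 Well diffusion on nutrient agar; strains kept on nutrient agar at 37 °C, grown statically in nutrient broth 18-24 h at 37 °C, diluted in saline, 0.1 ml spread per plate. Compounds in DMSO at 1 and 0.5 mg/mL added to cork-bored wells; 18 h at 37 °C. Inhibition zone diameter measured, DMSO value subtracted; triplicate; streptomycin reference.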

Data set [8] has as its system Aspergillus flavus. The data set can be described thus: Antifungal activity against Aspergillus flavus at 0.5 mg/ml incubated for 3 days. The class given is functional. Particulars: for zone of inhibition at 500 µg/mL: 72 h, read-out: IZ. The gist of the method:
as §2

The subject of data set [9] is Chrysosporium keratinophilum. Kind of data set: Antifungal activity against Chrysosporium keratinophilum at 1 mg/ml incubated for 3 days. Particulars: for zone of inhibition at 1000 µg/mL: 72 h, read-out: IZ. The format is functional. The gist of the method: as §2
The test system of data set [10] is Salmonella typhi. The data set can be described thus: Antibacterial activity against Salmonella typhi at 1 mg/ml incubated for 18 hrs by well plate technique. Particulars: for zone of inhibition at 1000 µg/mL: Salmonella enterica, read-out: DIZ; for diameter of the inhibition zone (DIZ): Salmonella enterica subsp. enterica serovar Typhi. The format is functional, Salmonella enterica subsp. enterica serovar Typhi. Put shortly: as §3

For data set [11], the system named is Pseudomonas aeruginosa. The data set can be described thus: Antibacterial activity against Pseudomonas aeruginosa at 1 mg/ml incubated for 18 hrs by well plate technique. The class given is functional. Particulars: for zone of inhibition at 1000 µg/mL: read-out: DIZ. The gist of the method:
as §1

In data set [12] the test system is Mycobacterium tuberculosis. The data set can be described thus: Antitubercular activity against Mycobacterium tuberculosis H37Rv ATCC 27294/XDR-TB incubated for 28 days by agar dilution method. The format is functional. Particulars: 672 h. The gist of the method:
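Agar dilution: two-fold dilutions in Middlebrook 7H11 agar with OADC. Inoculum from fresh 7H11/OADC slants adjusted to 1 mg/mL wet weight in 0.05% Tween 80 saline, diluted 10^-2 (~10⁷ cfu/mL); 5 µL spotted per tube. Incubated 37 °C; MIC, lowest concentration fully inhibiting growth, read after 28 days, in triplicate.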

The subject of data set [13] is Candida albicans. The data set can be described thus: Antifungal activity against Candida albicans at 1 mg/ml incubated for 3 days. The format is functional. Particulars: for zone of inhibition at 1000 µg/mL: 72 h, read-out: IZ. The gist of the method: as §2
Data set [14] in a line: Antioxidant activity assessed as DPPH radical scavenging activity incubated for 10 mins by UV-visible spectrometry. The class given is physicochemical. The gist of the method: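 DPPH free-radical scavenging; absorbance read at 517 nm against a methanol blank. % scavenging = (A control − A sample)/A control × 100.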
Data set [15] has as its system Staphylococcus aureus. The data set can be described thus: Antibacterial activity against Staphylococcus aureus at 1 mg/ml incubated for 18 hrs by well plate technique. The format is functional. The settings on record: for zone of inhibition at 1000 µg/mL: read-out: DIZ. The gist of the method:
as §1

Data set [16] deals with Aspergillus flavus. The data set can be described thus: Antifungal activity against Aspergillus flavus at 1 mg/ml incubated for 3 days. Particulars: for zone of inhibition at 1000 µg/mL: 72 h, read-out: IZ. The class given is functional. The gist of the method:
as §2

Values after ≈ are worked out from the molar mass of the structure shown. Active and inactive are the calls of the source. The rule behind the calls is not given here.

`Cc1ccc(-c2nn3c(-c4nc5ccccc5[nH]4)c(-c4ccc(F)cc4)nc3s2)cc1`: the zone of inhibition at 500 µg/mL stood at 10 mm with Pseudomonas aeruginosa [1]; 4 mm with Candida albicans [2]; 9 mm with Escherichia coli [3]; 11 mm in the data set on Staphylococcus aureus [4]; 3 mm in data set [6]; 13 mm with Salmonella typhi [7]. Besides, the zone of inhibition at 500 µg/mL with Aspergillus flavus [8] worked out at 4 mm. For the same compound, the zone of inhibition at 1000 µg/mL was found to be 13 mm in the data set on Escherichia coli [5]; 5 mm in [9]; 15 mm in the data set with Salmonella typhi [10]; 13 mm in the data set with Pseudomonas aeruginosa [11]; 6 mm in the data set on Candida albicans [13]; 14 mm with Staphylococcus aureus [15]. Moreover, the zone of inhibition at 1000 µg/mL in the data set on Aspergillus flavus [16] amounted to 6 mm. This compound also came in with an MIC in data set [12] of 12.5 µg/mL (≈ 29.4 µM). For the same compound, the “inhibition (INH)” value in data set [14] was found to be 22.6%.
With `Cc1ccc(-c2nn3c(-c4nc5cc([N+](=O)[O-])ccc5[nH]4)c(-c4ccc(Cl)cc4)nc3s2)cc1`, the “diameter of the inhibition zone (DIZ)” value in the data set with Pseudomonas aeruginosa [1], in the data set with Escherichia coli [3], in the data set with Staphylococcus aureus [4], in the data set with Escherichia coli [5], with Salmonella typhi [7] and in the data set with Salmonella typhi [10] was “inactive” throughout. Also, the “diameter of the inhibition zone (DIZ)” value in the data set with Pseudomonas aeruginosa [11] and with Staphylococcus aureus [15] was “inactive” in each case. Besides, the “inhibition zone (IZ)” value (in the data set with Candida albicans [2]; in data set [6]; in the data set on Aspergillus flavus [8]; in data set [9]; in the data set on Candida albicans [13]; in the data set with Aspergillus flavus [16]) was “inactive” in each case. In addition, the MIC in data set [12] stood at 12.5 µg/mL (≈ 25.7 µM). Besides, in data set [14], the “inhibition (INH)” value is recorded as 21.8%.
On to `Cc1ccc(-c2nc3sc(C)nn3c2-c2nc3cc([N+](=O)[O-])ccc3[nH]2)cc1`, for which the “diameter of the inhibition zone (DIZ)” value in the data set on Pseudomonas aeruginosa [1], with Escherichia coli [3], with Staphylococcus aureus [4], in the data set with Escherichia coli [5], with Salmonella typhi [7] and in the data set with Salmonella typhi [10] was “inactive” in each case. Also, the “diameter of the inhibition zone (DIZ)” value in the data set on Pseudomonas aeruginosa [11] and in the data set with Staphylococcus aureus [15] was “inactive” throughout. Besides, the “inhibition zone (IZ)” value (with Candida albicans [2]; in [6]; in the data set on Aspergillus flavus [8]; in data set [9]; in the data set on Candida albicans [13]; with Aspergillus flavus [16]) was “inactive” each time. This compound also returned an MIC in data set [12] of 50 µg/mL (≈ 128 µM). In addition, the “inhibition (INH)” value in data set [14] turned out to be 28.9%.
On to `Cc1ccc(-c2nc3sc(-c4ccc(Cl)cc4)nn3c2-c2nc3cc(Cl)ccc3[nH]2)cc1`, for which the zone of inhibition at 500 µg/mL in the data set on Pseudomonas aeruginosa [1] worked out at 3 mm; with Candida albicans [2], 3 mm; in the data set with Escherichia coli [3], 2 mm; with Staphylococcus aureus [4], 3 mm; in [6], 2 mm; in the data set on Salmonella typhi [7], 2 mm. Besides, the zone of inhibition at 500 µg/mL in the data set on Aspergillus flavus [8] turned out to be 2 mm. The zone of inhibition at 1000 µg/mL in the data set with Escherichia coli [5] was 4 mm; in data set [9] it was 3 mm; with Salmonella typhi [10], 3 mm; with Pseudomonas aeruginosa [11], 4 mm; in the data set with Candida albicans [13], 4 mm; with Staphylococcus aureus [15] it was 3 mm. The zone of inhibition at 1000 µg/mL in the data set with Aspergillus flavus [16] turned out to be 3 mm. Moreover, in data set [12], the lowest concentration to inhibit growth (MIC) was 25 µg/mL (≈ 52.5 µM). Further, the “inhibition (INH)” value in data set [14] stood at 31.9%.
In the case of `COc1ccc(-c2nc3sc(-c4ccc(F)cc4)nn3c2-c2nc3cc([N+](=O)[O-])ccc3[nH]2)cc1`, the zone of inhibition at 500 µg/mL in the data set on Pseudomonas aeruginosa [1] came out at 3 mm; in the data set with Candida albicans [2] it was 2 mm; in the data set with Escherichia coli [3], 3 mm; in the data set on Staphylococcus aureus [4], 3 mm; in data set [6], 2 mm; in the data set with Salmonella typhi [7], 3 mm. For the same compound, in the data set on Aspergillus flavus [8], the zone of inhibition at 500 µg/mL amounted to 3 mm. For the same compound, the zone of inhibition at 1000 µg/mL in the data set with Escherichia coli [5] is 5 mm; in data set [9], 4 mm; in the data set on Salmonella typhi [10], 4 mm; in the data set with Pseudomonas aeruginosa [11] it was 6 mm; in the data set with Candida albicans [13] it was 5 mm; in the data set on Staphylococcus aureus [15], 5 mm. The zone of inhibition at 1000 µg/mL in the data set on Aspergillus flavus [16] worked out at 5 mm. The same compound came in with an MIC in data set [12] of 12.5 µg/mL (≈ 25.7 µM). Besides, in [14], the “inhibition (INH)” value is on record as 30.8%.

For the origin of these results see ChEMBL document CHEMBL3414425, “Synthesis and biological evaluation of new imidazo[2,1-b][1,3,4]thiadiazole-benzimidazole derivatives” (Eur J Med Chem, 2015).
